Assay: Laboratory safety in RSV-infected infants
Format: in vivo, human
How it was run: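 Clinical laboratory tests were run in RSV-infected infants (>1 to ≤24 months) given oral drug or placebo once daily for 7 days. Abnormalities were graded with the DMID Pediatric Toxicity Tables (November 2007 version). Patients were followed for 28 days after randomisation.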

SMILES: CS(=O)(=O)CCCn1c(Cn2c(=O)n(CC(F)(F)F)c3ccncc32)cc2cc(Cl)ccc21 [JNJ-53718678]
- Hemoglobin Grade 1 (treatment-emergent worst toxicity grade) (All cohorts, n=37): 2 (5) no. (%)
- Hemoglobin Grade 2 (treatment-emergent worst toxicity grade) (All cohorts, n=37): 1 (3) no. (%)
- Hyperkalemia Grade 1 (treatment-emergent worst toxicity grade) (All cohorts, n=37): 10 (27) no. (%)
- Hyperkalemia Grade 2 (treatment-emergent worst toxicity grade) (All cohorts, n=37): 2 (5) no. (%)
- Hypoglycemia Grade 1 (treatment-emergent worst toxicity grade) (All cohorts, n=37): 3 (8) no. (%)
- Hyponatremia Grade 2 (treatment-emergent worst toxicity grade) (All cohorts, n=37): 3 (8) no. (%)
- Eosinophils/leukocytes: Above (treatment-emergent nongraded abnormality) (All, n=26): 7 (27) no. (%)
- Eosinophils/leukocytes: Below (treatment-emergent nongraded abnormality) (All, n=26): 1 (4) no. (%)
- Lymphocytes/leukocytes: Above (treatment-emergent nongraded abnormality) (All, n=26): 6 (23) no. (%)
- Lymphocytes/leukocytes: Below (treatment-emergent nongraded abnormality) (All, n=26): 1 (4) no. (%)
- Monocytes/leukocytes: Above (treatment-emergent nongraded abnormality) (All, n=26): 5 (19) no. (%)
- Monocytes/leukocytes: Below (treatment-emergent nongraded abnormality) (All, n=26): 3 (12) no. (%)
- Neutrophils/leukocytes: Above (treatment-emergent nongraded abnormality) (All, n=26): 1 (4) no. (%)
- Neutrophils/leukocytes: Below (treatment-emergent nongraded abnormality) (All, n=26): 6 (23) no. (%)
- Urea: Above (treatment-emergent nongraded abnormality) (All, n=33): 1 (3) no. (%)
- Urea: Below (treatment-emergent nongraded abnormality) (All, n=33): 5 (15) no. (%)
- Bicarbonate: Above (treatment-emergent nongraded abnormality) (All, n=35): 3 (9) no. (%)
- Bicarbonate: Below (treatment-emergent nongraded abnormality) (All, n=35): 6 (17) no. (%)
- Eosinophils: Above (treatment-emergent nongraded abnormality) (All, n=35): 7 (20) no. (%)
- Eosinophils: Below (treatment-emergent nongraded abnormality) (All, n=35): 0 no. (%)
- Lymphocytes: Above (treatment-emergent nongraded abnormality) (All, n=36): 6 (17) no. (%)
- Lymphocytes: Below (treatment-emergent nongraded abnormality) (All, n=36): 0 no. (%)
- Alkaline phosphatase: Above (treatment-emergent nongraded abnormality) (All, n=37): 2 (5) no. (%)
- Alkaline phosphatase: Below (treatment-emergent nongraded abnormality) (All, n=37): 3 (8) no. (%)
- Chloride: Above (treatment-emergent nongraded abnormality) (All, n=37): 5 (14) no. (%)
- Chloride: Below (treatment-emergent nongraded abnormality) (All, n=37): 1 (3) no. (%)
- Erythrocytes: Above (treatment-emergent nongraded abnormality) (All, n=37): 4 (11) no. (%)
- Erythrocytes: Below (treatment-emergent nongraded abnormality) (All, n=37): 3 (8) no. (%)
- Leukocytes: Above (treatment-emergent nongraded abnormality) (All, n=37): 6 (16) no. (%)
- Eosinophils/leukocytes: Above (treatment-emergent nongraded abnormality) (High (cohorts 1d,2c,3c), n=4): 1 (25) no. (%)
- Eosinophils/leukocytes: Below (treatment-emergent nongraded abnormality) (High (cohorts 1d,2c,3c), n=4): 0 no. (%)
- Lymphocytes/leukocytes: Above (treatment-emergent nongraded abnormality) (High (cohorts 1d,2c,3c), n=4): 1 (25) no. (%)
- Lymphocytes/leukocytes: Below (treatment-emergent nongraded abnormality) (High (cohorts 1d,2c,3c), n=4): 0 no. (%)
- Monocytes/leukocytes: Above (treatment-emergent nongraded abnormality) (High (cohorts 1d,2c,3c), n=4): 0 no. (%)
- Monocytes/leukocytes: Below (treatment-emergent nongraded abnormality) (High (cohorts 1d,2c,3c), n=4): 0 no. (%)
- Neutrophils/leukocytes: Above (treatment-emergent nongraded abnormality) (High (cohorts 1d,2c,3c), n=4): 0 no. (%)
- Neutrophils/leukocytes: Below (treatment-emergent nongraded abnormality) (High (cohorts 1d,2c,3c), n=4): 0 no. (%)
- Bicarbonate: Above (treatment-emergent nongraded abnormality) (High (cohorts 1d,2c,3c), n=8): 0 no. (%)
- Bicarbonate: Below (treatment-emergent nongraded abnormality) (High (cohorts 1d,2c,3c), n=8): 3 (38) no. (%)
- Eosinophils: Above (treatment-emergent nongraded abnormality) (High (cohorts 1d,2c,3c), n=8): 0 no. (%)
- Eosinophils: Below (treatment-emergent nongraded abnormality) (High (cohorts 1d,2c,3c), n=8): 0 no. (%)
- Alkaline phosphatase: Above (treatment-emergent nongraded abnormality) (High (cohorts 1d,2c,3c), n=9): 0 no. (%)
- Alkaline phosphatase: Below (treatment-emergent nongraded abnormality) (High (cohorts 1d,2c,3c), n=9): 0 no. (%)
- Chloride: Above (treatment-emergent nongraded abnormality) (High (cohorts 1d,2c,3c), n=9): 0 no. (%)
- Chloride: Below (treatment-emergent nongraded abnormality) (High (cohorts 1d,2c,3c), n=9): 0 no. (%)
- Erythrocytes: Above (treatment-emergent nongraded abnormality) (High (cohorts 1d,2c,3c), n=9): 0 no. (%)
- Erythrocytes: Below (treatment-emergent nongraded abnormality) (High (cohorts 1d,2c,3c), n=9): 1 (11) no. (%)
- Hemoglobin Grade 1 (treatment-emergent worst toxicity grade) (High (cohorts 1d,2c,3c), n=9): 0 no. (%)
- Hemoglobin Grade 2 (treatment-emergent worst toxicity grade) (High (cohorts 1d,2c,3c), n=9): 0 no. (%)
- Hyperkalemia Grade 1 (treatment-emergent worst toxicity grade) (High (cohorts 1d,2c,3c), n=9): 1 (11) no. (%)
- Hyperkalemia Grade 2 (treatment-emergent worst toxicity grade) (High (cohorts 1d,2c,3c), n=9): 1 (11) no. (%)
- Hypoglycemia Grade 1 (treatment-emergent worst toxicity grade) (High (cohorts 1d,2c,3c), n=9): 3 (33) no. (%)
- Hyponatremia Grade 2 (treatment-emergent worst toxicity grade) (High (cohorts 1d,2c,3c), n=9): 1 (11) no. (%)
- Leukocytes: Above (treatment-emergent nongraded abnormality) (High (cohorts 1d,2c,3c), n=9): 3 (33) no. (%)
- Lymphocytes: Above (treatment-emergent nongraded abnormality) (High (cohorts 1d,2c,3c), n=9): 1 (11) no. (%)
- Lymphocytes: Below (treatment-emergent nongraded abnormality) (High (cohorts 1d,2c,3c), n=9): 0 no. (%)
- Urea: Above (treatment-emergent nongraded abnormality) (High (cohorts 1d,2c,3c), n=9): 0 no. (%)
- Urea: Below (treatment-emergent nongraded abnormality) (High (cohorts 1d,2c,3c), n=9): 0 no. (%)
- Eosinophils/leukocytes: Above (treatment-emergent nongraded abnormality) (Low (cohorts 1a,2a,3a), n=9): 2 (22) no. (%)
- Eosinophils/leukocytes: Below (treatment-emergent nongraded abnormality) (Low (cohorts 1a,2a,3a), n=9): 0 no. (%)
- Lymphocytes/leukocytes: Above (treatment-emergent nongraded abnormality) (Low (cohorts 1a,2a,3a), n=9): 2 (22) no. (%)
- Lymphocytes/leukocytes: Below (treatment-emergent nongraded abnormality) (Low (cohorts 1a,2a,3a), n=9): 0 no. (%)
- Monocytes/leukocytes: Above (treatment-emergent nongraded abnormality) (Low (cohorts 1a,2a,3a), n=9): 2 (22) no. (%)
- Monocytes/leukocytes: Below (treatment-emergent nongraded abnormality) (Low (cohorts 1a,2a,3a), n=9): 2 (22) no. (%)
- Neutrophils/leukocytes: Above (treatment-emergent nongraded abnormality) (Low (cohorts 1a,2a,3a), n=9): 0 no. (%)
- Neutrophils/leukocytes: Below (treatment-emergent nongraded abnormality) (Low (cohorts 1a,2a,3a), n=9): 3 (33) no. (%)
- Urea: Above (treatment-emergent nongraded abnormality) (Low (cohorts 1a,2a,3a), n=9): 1 (11) no. (%)
- Urea: Below (treatment-emergent nongraded abnormality) (Low (cohorts 1a,2a,3a), n=9): 1 (11) no. (%)
- Bicarbonate: Above (treatment-emergent nongraded abnormality) (Low (cohorts 1a,2a,3a), n=11): 1 (9) no. (%)
- Bicarbonate: Below (treatment-emergent nongraded abnormality) (Low (cohorts 1a,2a,3a), n=11): 0 no. (%)
- Alkaline phosphatase: Above (treatment-emergent nongraded abnormality) (Low (cohorts 1a,2a,3a), n=12): 1 (8) no. (%)
- Alkaline phosphatase: Below (treatment-emergent nongraded abnormality) (Low (cohorts 1a,2a,3a), n=12): 0 no. (%)
- Chloride: Above (treatment-emergent nongraded abnormality) (Low (cohorts 1a,2a,3a), n=12): 1 (8) no. (%)
- Chloride: Below (treatment-emergent nongraded abnormality) (Low (cohorts 1a,2a,3a), n=12): 0 no. (%)

Reference: PMC7744997 (Clinical Infectious Diseases: An Official Publication of …, 2020)
